Screening results from PubChem.
Runt-CBFb FRET – inhibitors of RUNX1 Runt–CBFb binding, primary screen, biochemical, FRET, Cerulean-Runt, Venus-CBFb, uHTS. inhibition, % at 20 µM. 220,000 tested, 0.46% active. AID 1496, 2009. Cerulean-Runt/Venus-CBFb FRET ratio 530/480, 1 h;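 active = inhibition over about 50% at 20 µM in the single-dose screen, limit read from the data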
Target sequence (Q01196 whole entry, looked up): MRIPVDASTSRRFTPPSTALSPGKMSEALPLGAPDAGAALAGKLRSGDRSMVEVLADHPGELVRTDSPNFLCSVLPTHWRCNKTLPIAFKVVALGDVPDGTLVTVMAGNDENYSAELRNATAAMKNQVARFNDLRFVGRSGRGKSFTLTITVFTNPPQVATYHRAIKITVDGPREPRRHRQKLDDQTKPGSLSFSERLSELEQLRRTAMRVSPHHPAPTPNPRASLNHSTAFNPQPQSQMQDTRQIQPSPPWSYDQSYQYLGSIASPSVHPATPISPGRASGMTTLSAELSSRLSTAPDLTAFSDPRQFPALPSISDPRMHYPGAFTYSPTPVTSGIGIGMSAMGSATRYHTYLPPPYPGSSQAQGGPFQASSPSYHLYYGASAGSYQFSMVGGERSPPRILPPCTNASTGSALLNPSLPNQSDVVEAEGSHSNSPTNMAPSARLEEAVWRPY
Target sequence (Q13951 whole entry, looked up): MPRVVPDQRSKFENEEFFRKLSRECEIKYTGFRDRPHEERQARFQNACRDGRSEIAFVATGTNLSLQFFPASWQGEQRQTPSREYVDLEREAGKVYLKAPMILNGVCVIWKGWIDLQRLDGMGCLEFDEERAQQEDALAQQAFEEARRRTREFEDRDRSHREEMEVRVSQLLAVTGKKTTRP
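Buffer or medium: Tris pH 7.5 buffer with BSA. Assay system: Cerulean-labeled Runt domain protein. Amount: each fluorescent fusion protein 100 nM. Read-out basis: loss of energy transfer signal. Incubation: 1 h compound exposure, room temperature. Probe or stimulus: Venus-CBFb binding partner, 100 nM. Detection: FRET, excitation 422 nm, emission at 530 and 480 nm.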
IMP-1 inh – IMP-1 metallo-beta-lactamase inhibitors, primary screen, biochemical, epi-absorbance readout, Pseudomonas aeruginosa enzyme; inhibition, % at 5.6 µM; 290,000 tested, 0.45% active; purified IMP-1, nitrocefin hydrolysis, epi-absorbance fluorescence; AID 1556, 2009;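 active = inhibition above the mean plus 3 SD of all compounds in the same screening run, cut at about 4.5% in these data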
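Test system: recombinant IMP-1 enzyme, purified / Medium: HEPES buffer pH 7.1 with ZnSO4 and Brij 35 / Doses: single dose, 5.6 µM / Times: 25 °C, 15 min preincubation, 25 min reaction / Detection: Epi-absorbance via hydrolysed-nitrocefin quenching of white-plate fluorescence, 480/530 nm, EDTA stop / Evaluation: percent inhibition from optical density relative to buffer-blank wells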
VIM-2 inhibitor – VIM-2 metallo-beta-lactamase inhibitors, primary screen, biochemical, epi-absorbance readout, Pseudomonas aeruginosa enzyme. purified VIM-2, nitrocefin hydrolysis, epi-absorbance fluorescence. inhibition, % at 5.6 µM. 290,000 tested, 0.89% active;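 active = inhibition above the mean of all tested compounds plus 3 SD, cutoff set per screening run, cut at about 7.5% in these data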;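 also: red hydrolysis product quenches plate fluorescence so inhibitors raise well fluorescence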
Runt-SMMHC FRET – inhibitors of RUNX1 Runt–CBFb-SMMHC binding, primary screen, biochemical, FRET, Cerulean-Runt, Venus-CBFb-SMMHC, uHTS. 220,000 tested, 0.74% active. Cerulean-Runt/Venus-CBFb-SMMHC FRET ratio 530/480, 1 h. AID 1434, 2008. inhibition, % at 20 µM;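 active = mean inhibition across duplicate retests at 20 µM reaching about 50%, limit read from the data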;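 also: inhibitors lower the FRET ratio by blocking Runt binding to CBFb-SMMHC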
RanGTP-Impb inh – inhibitors of RanGTP-importin-beta interaction, primary screen, biochemical, FRET, CFP-Ran, YFP-importin-beta, homogeneous | Ran GTPase (GTP-bound) - importin-beta complex | cell-free CFP-Ran/YFP-importin-beta FRET ratio | inhibition, % (concentration not given with the values) | 300,000 tested, 1.1% active | AID 2216, 2009;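 active = more than half of the replicate wells show a fall in the fluorescence ratio signal beyond about 16%, limit read from the data, passing the limit was not always enough; inconclusive = exactly half of the replicate wells pass the set limit; inactive = fewer than half of replicates pass the limit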
Large screens that a line does not name were inactive. The list is not random: actives were taken first. Their share in the collection is about 2.6%.

COCCCNC(=S)NCCNc1nc2cc(C)cc(C)c2cc1C#N	none
CCCC(=O)N(CCN1CCOCC1)c1nc2c(F)cc(F)cc2s1	none (no result: Runt-CBFb FRET, Runt-SMMHC FRET)
CC(C)n1cnnc1SCC(=O)NNC(=O)COc1ccc(Cl)cc1	none (no result: Runt-CBFb FRET, IMP-1 inh, VIM-2 inhibitor, Runt-SMMHC FRET)
CCOc1ccc(-c2cc(CCCC(=O)Nc3cccc(OC)c3)no2)cc1	RanGTP-Impb inh 26.6
Cc1ccc2cc(C#N)c(NCCNC(=S)NCCCN(C)C)nc2c1C	none
O=c1[nH]c(=O)c2ncc(-c3ccc(Cl)cc3)nc2[nH]1	Runt-CBFb FRET 54, Runt-SMMHC FRET 85
COc1ccc(C(=O)C2CCCN(C(=O)/C=C/c3cnc[nH]3)C2)c(C)c1 (stereo not drawn)	none (no result: Runt-CBFb FRET, Runt-SMMHC FRET)
O=C(Cn1c2ccccc2c(=O)c2ccccc21)N/N=C/c1cc([N+](=O)[O-])ccc1N1CCCCCC1	none
Cc1cc(C)c2nc(N3CCCN(C(=O)c4cnccn4)CC3)c(C#N)cc2c1	RanGTP-Impb inh 39
O=C(Nc1nnc(SCC(=O)N2CCOCC2)s1)c1ccccc1Cl	none
Cc1cc(N2CCOCC2)n2nc(C)c(-c3ccccc3)c2n1	Runt-CBFb FRET 86 (no result: RanGTP-Impb inh)
Oc1ccc2nnc3c(Br)cnn3c2c1	RanGTP-Impb inh 53 (no result: Runt-CBFb FRET, Runt-SMMHC FRET)
CC(=O)N/C(=C\c1ccccc1)C(=O)OCC(=O)N(CC(C)C)c1c(N)n(Cc2ccccc2)c(=O)[nH]c1=O	none (no result: Runt-CBFb FRET, IMP-1 inh, VIM-2 inhibitor, Runt-SMMHC FRET)
CCN(CC)CCNC(=O)c1c(O)c2cccc3c2n(c1=O)CCC3	VIM-2 inhibitor 11
COc1ccc(CN2CC(C(=O)N3CC(C)CC(C)C3)CC2=O)cc1 (stereo not drawn)	none (no result: Runt-CBFb FRET, Runt-SMMHC FRET)
CC(=O)OC1CC[C@@]2(C)C(CCC3C2CC(=O)[C@@]2(C)C3CC3CC(C)=CC(=O)C32)C1 (stereo partly drawn)	none
COc1cc2[nH]c(=O)n(Cc3ccc(C(=O)N4CCC(N5CCCCC5)CC4)cc3)c(=O)c2cc1OC	none (no result: Runt-CBFb FRET, Runt-SMMHC FRET)
O=C(O)c1cc(Cl)c(Cl)cc1C(=O)Nc1cccc2cccnc12	VIM-2 inhibitor 9.1
Cc1ccccc1NC(=S)Nc1cccc2cnccc12	VIM-2 inhibitor 8.0
Cc1ccc(C)c(OCC(=O)NCC(c2ccco2)N2CCCCC2)c1 (stereo not drawn)	none (no result: Runt-CBFb FRET, IMP-1 inh, VIM-2 inhibitor, Runt-SMMHC FRET)
Cc1cccn2c(=O)c(/C=C(\C#N)C(=O)NCc3ccccc3)c(N3CCC(C(N)=O)CC3)nc12	Runt-CBFb FRET 148, Runt-SMMHC FRET 89
CCn1c(=S)sc2c(=O)n(CC(=O)Nc3ccc(Cl)cc3)c(C)nc21	none (no result: Runt-CBFb FRET, Runt-SMMHC FRET)
CC(Nc1nc(N2CCN(S(C)(=O)=O)CC2)nc2ccccc12)c1ccccc1 (stereo not drawn)	IMP-1 inh 4.5
CCOC(=O)N1CCN(S(=O)(=O)c2ccc(OCC(=O)OC)c(Cl)c2)CC1	IMP-1 inh 5.0
CCCCCn1c(=N)c(S(=O)(=O)c2ccc(Cl)cc2)cc2c(=O)n3cccc(C)c3nc21	RanGTP-Impb inh 67 (no result: Runt-CBFb FRET, Runt-SMMHC FRET)
CC(C)c1nc2c(c(=O)c3ccccc3n2C)c(=O)n1-c1ccc(F)cc1	none
CCOC(=O)c1sc(Nc2nc3c(OC)cccc3s2)cc1C	Runt-SMMHC FRET 92
N#C/C(=C\c1c(N2CCC(C(N)=O)CC2)nc2ccccn2c1=O)C(=O)NCc1ccco1	Runt-CBFb FRET 128, Runt-SMMHC FRET 107
COc1cc2[nH]c(=O)n(CCC(=O)N3CCC(N4CCCCC4)CC3)c(=O)c2cc1OC	VIM-2 inhibitor 7.8
CCSc1nc2ccccc2n1Cc1nc(N)nc(N(C)C)n1	none
Cc1ccc2sc(NC(=O)CSc3nc(C)cc(C)c3C#N)nc2c1	Runt-SMMHC FRET 55.6
Cn1nc(NC(=O)C(F)(F)F)c2ncc(-c3ccc(Cl)cc3)nc21	none
COc1ccc(Cc2nnc(NC(=O)CS(=O)(=O)Cc3ccccc3)s2)cc1	none (no result: Runt-CBFb FRET, Runt-SMMHC FRET)
CCC1=[N+](CC(=O)c2ccc(C)cc2)CCn2c(C)ccc21	RanGTP-Impb inh 44
Cc1cc(OC(C)C(=O)NCC(O)c2ccccc2)c2c(C)cc(=O)oc2c1 (stereo not drawn)	none (no result: Runt-CBFb FRET, Runt-SMMHC FRET)
O=C1C=CC(=O)N1Cc1ccccc1	none (no result: Runt-CBFb FRET, Runt-SMMHC FRET)
CCCCN(C(=O)CC1CCCC1)c1c(N)n(CC(C)C)c(=O)[nH]c1=O	none (no result: Runt-CBFb FRET, IMP-1 inh, VIM-2 inhibitor, Runt-SMMHC FRET)
O=C(CNC(=O)c1ccc2c(=O)n3c(nc2c1)CCC3)Nc1ccc(F)c(F)c1	none (no result: Runt-CBFb FRET, IMP-1 inh, VIM-2 inhibitor, Runt-SMMHC FRET)
O=C(NCC(c1ccco1)N1CCc2ccccc2C1)c1cccc(Br)c1 (stereo not drawn)	none (no result: Runt-CBFb FRET, IMP-1 inh, VIM-2 inhibitor, Runt-SMMHC FRET)
CC(C)S(=O)(=O)N1CCCC(C(=O)c2cccc(Cl)c2)C1 (stereo not drawn)	IMP-1 inh 40
CCN1C(=O)N(S(=O)(=O)C(F)(F)F)[C@@H](c2ccccc2)C(C(=O)OC)=C1C	RanGTP-Impb inh 35 (no result: IMP-1 inh, VIM-2 inhibitor)
COc1ccc(NCc2ccc(OC)c(Cn3ccnc3)c2)c(OC)c1	none (no result: Runt-CBFb FRET, Runt-SMMHC FRET)
C=CCNC(=O)/C(C#N)=C/c1c(N2CC(C)OC(C)C2)nc2ccccn2c1=O (stereo not drawn)	Runt-SMMHC FRET 77, RanGTP-Impb inh 42
CCN(CC)CCCNC(=S)N(Cc1cccnc1)Cc1cc2cc(C)cc(C)c2[nH]c1=O	VIM-2 inhibitor 12 (no result: Runt-CBFb FRET, Runt-SMMHC FRET)
Cc1c(NC(=S)N/N=C/c2ccc(N(C)C)cc2)c(=O)n(-c2ccccc2)n1C	Runt-SMMHC FRET 62
Cc1sc2c(c1C)C(O)=C(C(=O)Nc1ccccc1)S(=O)(=O)N2C	IMP-1 inh 4.6
Cc1noc(C(=O)NCC2CCCO2)c1Cl (stereo not drawn)	RanGTP-Impb inh 23 (no result: Runt-CBFb FRET, Runt-SMMHC FRET)
CCOCCOC(=O)C1=C(C)Nc2ccc(C)cc2S1	RanGTP-Impb inh 23.4
O=C(CCN1C(=O)/C(=C\C=C\c2ccccc2)SC1=S)Nc1ccccc1C(=O)O	IMP-1 inh 8.1 (no result: Runt-CBFb FRET, Runt-SMMHC FRET)
Cc1ccc(Cn2c(=N)c(S(=O)(=O)c3ccc(Br)cc3)cc3c(=O)n4ccccc4nc32)cc1	none (no result: Runt-CBFb FRET, Runt-SMMHC FRET)
CN(Cc1ccccc1)C1=CC(=[N+]2CCCCC2)CC(C)(C)C1	none
Cc1ncc(CO)c(/C=N/NC(=O)c2ccccc2Br)c1O	Runt-SMMHC FRET 63.8
O=C(Cc1ccccc1)Nc1nc(=O)c2ccccc2s1	VIM-2 inhibitor 11.0
O=C1N=C(N2CCOCC2)S/C1=C/c1ccc(-c2ccc(F)cc2)o1	none
COCCNC(=O)/C(C#N)=C/c1c(N2CCN(c3ccccc3)CC2)nc2c(C)cccn2c1=O	RanGTP-Impb inh 29 (no result: Runt-CBFb FRET, Runt-SMMHC FRET)
CCC1=[N+](CC(=O)c2ccc(Br)cc2)CCn2c(C)ccc21	none
N=c1c(S(=O)(=O)c2ccc(Br)cc2)cc2c(=O)n3ccccc3nc2n1Cc1ccccc1	none (no result: Runt-CBFb FRET, Runt-SMMHC FRET)
COc1ccc(CNC(=O)CCS(=O)(=O)c2cc3c(cc2Cl)NC(=O)CO3)cc1	none (no result: Runt-CBFb FRET, Runt-SMMHC FRET)
Cc1ccc(C(=O)N2CCCN(c3nc4cc5c(cc4cc3C#N)OCO5)CC2)cc1	RanGTP-Impb inh 113 (no result: Runt-CBFb FRET, Runt-SMMHC FRET)
CS(=O)(=O)Cc1cccc(C(=O)NC2CCSc3ccccc32)c1 (stereo not drawn)	RanGTP-Impb inh inconclusive (no result: Runt-CBFb FRET, Runt-SMMHC FRET)
